The source of these data is ChEMBL document CHEMBL1141653, “New bis(2-aminoimidazoline) and bisguanidine DNA minor groove binders with potent in vivo antitrypanosomal and antiplasmodial activity” (J Med Chem, 2008).

For assay [1], the system named is L6. The assay is described as follows: Cytotoxicity against rat L6 cells. Format: cell-based.
Assay [2] has as its system Trypanosoma brucei rhodesiense. The assay is described as follows: Antitrypanosomal activity against Trypanosoma brucei rhodesiense STIB900. Format: functional, organism-based. The gist of the method:
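Bloodstream forms (10⁴ per well) in MEM with 15% heat-inactivated horse serum, 25 mM HEPES, 2-mercaptoethanol, hypoxanthine. 3-fold serial dilutions from 90 to 0.123 µg/mL, in duplicate. Incubation 72 h at 37 °C, 5% CO₂. Resazurin then added for 2–4 h more. Fluorescence read at ex 536 / em 588 nm.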

Assay [3] relates to Plasmodium falciparum. The assay is described as follows: Antiplasmodial activity against Plasmodium falciparum K1 in [3H]hypoxanthine incorporation assay. Type of assay: functional, organism-based. The settings on record: K1, 72 h. The essentials: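 K1 erythrocytic stages in RPMI 1640 without hypoxanthine with AlbuMax, human A⁺ red cells at 2.5% hematocrit, 0.3% parasitemia. Compounds taken from 10 mg/mL DMSO stock, tested as serial doubling dilutions at 37 °C in 4% CO₂/3% O₂/93% N₂. After 48 h, ³H-hypoxanthine (0.5 µCi) added for 24 h more; incorporation by scintillation counting. IC₅₀ from sigmoidal curves.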

Assay [4] in a line: Binding affinity for DNA assessed as thermal melting temperature. The gist of the method: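 Thermal melting of poly(dA)·poly(dT): DNA at 40 µM base with compound at 12 µM (ratio 0.3) in MES 0.01 M / EDTA 0.001 M buffer, pH 6.25. A260 followed from 20 to 95 °C at 0.5 °C/min. Value is ΔTm.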
Assay [5] in a line: Selectivity index, ratio of IC50 for rat L6 cells to IC50 for Plasmodium falciparum K1. Format: functional. The essentials:
(§1)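 Ratio of the IC₅₀ on L-6 rat skeletal myoblasts to the parasite IC₅₀. Cytotoxicity measured in RPMI 1640 with L-glutamine and 10% FBS, serial dilutions 90 to 0.123 µg/mL, duplicate. After 72 h, Alamar blue (resazurin) added for 2 h. Fluorescence read at ex 536 / em 588 nm.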

The nature of assay [6]: Selectivity index, ratio of IC50 for rat L6 cells to IC50 for Trypanosoma brucei rhodesiense STIB900. Type of assay: functional. The essentials:
as §1

Assay [7] deals with Ferriprotoporphyrin IX. The assay is described as follows: Inhibition of ferriprotoporphyrin 9 biomineralization at 1 mg/ml. Type of assay: functional. The gist of the method: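 β-Hematin formation: hemin chloride (0.5 mg/mL in DMSO) with 0.5 M sodium acetate pH 4.4 and drug dilutions, 37 °C for 18–24 h. Pellet washed with DMSO, dissolved in 0.1 N NaOH, A405 read. Percent inhibition relative to solvent control. IC₅₀ derived, or percent inhibition at 1 mg/mL (highest concentration) given when no IC₅₀.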

Turning to `c1ccc(NC2=NCCN2)cc1`, the values for the half-maximal inhibitory concentration (IC50) in assay [1], in assay [2] and in assay [3] were greater than 455 µM, 182 µM and greater than 25 µM, respectively.
As to `Cc1ccc(NC2=NCCN2)cc1C`, the IC50 (in general, the concentration needed to halve the response being measured) in assay [1] is greater than 398 µM; in assay [2], 49.8 µM; in assay [3], 17.1 µM.
On the same counts, the results for `N=C(N)Nc1ccc(C(=O)Nc2ccccc2)cc1` are greater than 309 µM, 87.4 µM and 13.3 µM.
`c1cc(N2CCCCC2)ccc1NC1=NCCN1`: the IC50 in assay [1] is greater than 283 µM; in assay [2] it was 50.4 µM; in assay [3], 12 µM.
For the molecule `COc1ccc(NC2=NCCN2)cc1OC`, the results for the half-maximal inhibitory concentration (IC50) in assay [1], in assay [2] and in assay [3] were greater than 349 µM, 84.2 µM and 14.8 µM, respectively.
For `O=C(Nc1ccccc1)Nc1ccc(NC2=NCCN2)cc1` the same measures were greater than 219 µM, 45.4 µM and 3.4 µM.
For `c1cc2c(cc1NC1=NCCN1)OCCO2` the same measures were greater than 351 µM, 68.4 µM and greater than 19 µM.
In the case of `N=C(N)c1ccc(OCCCCCOc2ccc(C(=N)N)cc2)cc1`, the shift in melting temperature (ΔTm) – broadly, the change in melting temperature against a reference sample – in assay [4] came to 32.3 °C.
On to `N=C(N)Nc1ccc(NC(=S)Nc2ccccc2)cc1`, for which the results for the IC50 in assay [1], in assay [2] and in assay [3] were greater than 225 µM, 1.3 µM and 8.7 µM, respectively.
Regarding `N=C(N)Nc1ccc(S(=O)(=O)c2ccc(NC(=N)N)cc2)cc1`, the ΔTm in assay [4] turned out to be 12.8 °C. For the same molecule, the results for the “Ratio IC50” value in assay [5] and in assay [6] were greater than 500 and greater than 51, respectively. For the same molecule, the figures for the IC50 in assay [1], in assay [2] and in assay [3] were greater than 222 µM, 4.3 µM and 0.444 µM, respectively.
As to `N=C(N)Nc1ccc(N2CCCCC2)cc1`, the values for the IC50 in assay [1], in assay [2] and in assay [3] were 232 µM, 48.6 µM and 7.9 µM, respectively.
On the same counts, the results for `c1ccc(Sc2ccc(NC3=NCCN3)cc2)cc1` are 28.5 µM, 1.9 µM and 1.2 µM.
As to `CC(C)(C)OC(=O)N1CCN(C(=O)OC(C)(C)C)C1=Nc1ccc(S(=O)(=O)c2ccc(N=C3N(C(=O)OC(C)(C)C)CCN3C(=O)OC(C)(C)C)cc2)cc1`, the “Ratio IC50” value in assay [5] is 1025. Moreover, the IC50 in assay [1] is 56.4 µM; in assay [2], 2.6 µM; in assay [3] it was 0.055 µM. Besides, in assay [7], the inhibition – broadly, the percentage by which the read-out fell short of the control – amounted to 27%.
Take `O=C(Nc1ccccc1)c1ccc(NC2=NCCN2)cc1`: the values for the IC50 in assay [1], in assay [2] and in assay [3] were greater than 284 µM, 42.9 µM and greater than 15 µM, respectively.
On the same counts, the results for `c1cc2c(cc1NC1=NCCN1)CCC2` are greater than 378 µM, 9.2 µM and 5.3 µM.
On to `N=C(N)Nc1ccc(N)cc1`, for which the values for the 50% inhibitory concentration (IC50) in assay [1], in assay [2] and in assay [3] were 132 µM, 311 µM and greater than 26 µM, respectively.
For `N=C(N)Nc1ccc(NC(=O)Nc2ccccc2)cc1` the same measures were greater than 234 µM, 32.9 µM and 4.1 µM.
For `N=C(N)Nc1ccc(Nc2ccccc2)cc1` the same measures were 49.5 µM, 4.8 µM and 1.6 µM.
For `CSc1ccc(NC(=N)N)cc1` the same measures were 240 µM, 5.9 µM and 1.3 µM.
For `O=C(Nc1ccc(NC2=NCCN2)cc1)c1ccccc1`, the IC50 was greater than 284 µM in assay [1], 94.7 µM in assay [2] and greater than 15 µM in assay [3].
Consider `Nc1ccc(NC2=NCCN2)cc1`, for which the figures for the half-maximal inhibitory concentration (IC50) in assay [1] and in assay [3] were greater than 423 µM and 15 µM, respectively.
With `N=C(N)Nc1ccc(Cc2ccccc2)cc1`, the IC50 in assay [1] was found to be 43.9 µM; in assay [2], 15.9 µM; in assay [3], 3.8 µM.
With `CC(=O)c1ccc(NC(=N)N)cc1`, the half-maximal inhibitory concentration (IC50) in assay [1] was greater than 421 µM; in assay [2], 155 µM; in assay [3], greater than 23 µM.
Turning to `N=C(N)Nc1ccc(C(=O)c2ccccc2)cc1`, the half-maximal inhibitory concentration (IC50) in assay [1] is 118 µM; in assay [2], 14.4 µM; in assay [3] it was greater than 18 µM.
With `S=C(Nc1ccccc1)Nc1ccc(NC2=NCCN2)cc1`, the IC50 in assay [1] is 91.1 µM; in assay [2], 2.6 µM; in assay [3], 3.1 µM.
On the same counts, the results for `O=C(c1ccccc1)c1ccc(NC2=NCCN2)cc1` are 226 µM, 9.4 µM and 5.2 µM.
For the molecule `N=C(N)Nc1ccc2c(c1)OCO2`, the half-inhibitory concentration (IC50) in assay [1] was greater than 417 µM; in assay [2], 146 µM; in assay [3] it was greater than 23 µM.
On the same counts, the results for `Cc1ccc(NC2=NCCN2)cc1` are greater than 425 µM, 262 µM and greater than 23 µM.
As to `CSc1ccc(NC2=NCCN2)cc1`, the concentration for half-maximal inhibition (IC50) in assay [1] turned out to be 174 µM; in assay [2], 7.3 µM; in assay [3], 1.7 µM.
For `N=C(N)Nc1ccc2c(c1)Cc1cc(NC(=N)N)ccc1-2`, the “Ratio IC50” value in assay [5] worked out at 2043; in assay [6], 196. Also, the figures for the IC50 in assay [1], in assay [2] and in assay [3] were 4.7 µM, 0.024 µM and 0.0023 µM, respectively.
`Nc1nc(N)nc(Nc2ccc([As]3SCC(CO)S3)cc2)n1` (centres undefined) [MELARSOPROL] came in with an IC50 in assay [3] of 5.5 µM.
As to `COc1ccc(NC(=N)N)cc1OC`, the IC50 in assay [1] was greater than 388 µM; in assay [2], 237 µM; in assay [3], 14.8 µM.
For `CCN(CC)c1ccc(NC2=NCCN2)cc1` the same measures were greater than 444 µM, 40.1 µM and 15 µM.
For `CN(C)c1ccc(NC(=N)N)cc1` the same measures were greater than 358 µM, 20.1 µM and greater than 19 µM.
On the same counts, the results for `CN(C)c1ccc(NC2=NCCN2)cc1` are greater than 324 µM, 46.6 µM and greater than 18 µM.
As to `c1ccc(Nc2ccc(NC3=NCCN3)cc2)cc1`, the half-inhibitory concentration (IC50) in assay [1] was 90.7 µM; in assay [2], 1.2 µM; in assay [3], 0.549 µM.
On the same counts, the results for `c1cc2c(cc1NC1=NCCN1)OCO2` are greater than 372 µM, 93.5 µM and greater than 20 µM.
For `CCc1ccc(NC(=N)N)cc1` the same measures were 310 µM, 45.7 µM and 9 µM.
On the same counts, the results for `Cc1ccc(NC(=N)N)cc1` are greater than 484 µM, 164 µM and greater than 27 µM.
Take `N=C(N)Nc1ccc2c(c1)CCC2`: the IC50 in assay [1] amounted to 73.7 µM; in assay [2], 0.99 µM; in assay [3], 0.95 µM.
As to `CCOC(CNC(=N)Nc1ccc(Cc2ccc(NC(=N)NCC(OCC)OCC)cc2)cc1)OCC`, in assay [4], the shift in melting temperature (ΔTm) is 5.3 °C. Moreover, the “Ratio IC50” value in assay [5] is reported as greater than 4861; in assay [6] it was greater than 553. In addition, the half-inhibitory concentration (IC50) in assay [1] is greater than 175 µM; in assay [2], 0.316 µM; in assay [3], 0.036 µM.
As to `CCN(CC)c1ccc(NC(=N)N)cc1`, the figures for the 50% inhibitory concentration (IC50) in assay [1], in assay [2] and in assay [3] were 78.1 µM, 2.4 µM and 5.7 µM, respectively.
`O=S(=O)(c1ccc(NC2=NCCN2)cc1)c1ccc(NC2=NCCN2)cc1`: in assay [4], the shift in melting temperature (ΔTm) was found to be 12.1 °C. In addition, the “Ratio IC50” value is listed as greater than 35 in assay [5] and greater than 6 in assay [6]. In addition, the half-maximal inhibitory concentration (IC50) in assay [1] was greater than 196 µM; in assay [2], 32.4 µM; in assay [3] it was 5.6 µM.
Take `N=C(N)Nc1ccc(NC(=O)c2ccccc2)cc1`: the results for the IC50 in assay [1], in assay [2] and in assay [3] were greater than 309 µM, 122 µM and 10.4 µM, respectively.
For `c1ccc(Cc2ccc(NC3=NCCN3)cc2)cc1` the same measures were 73 µM, 4.9 µM and 1.7 µM.
`N=C(N)Nc1ccc(C(=O)c2ccc(NC(=N)N)cc2)cc1`: the thermal shift (ΔTm) in assay [4] worked out at 27.6 °C. The “Ratio IC50” value in assay [5] is 40; in assay [6] it was 13. For the same molecule, the IC50 came out at 2.7 µM in assay [1], 0.206 µM in assay [2] and 0.068 µM in assay [3].
For `N=C(N)Nc1ccc2c(c1)OCCO2`, the IC50 in assay [1] is greater than 391 µM; in assay [2], 150 µM; in assay [3] it was 9 µM.
As for `N=C(N)Nc1ccc(Oc2ccccc2)cc1`, the values for the half-inhibitory concentration (IC50) in assay [1], in assay [2] and in assay [3] were 59.9 µM, 18.8 µM and 7.9 µM, respectively.
On the same counts, the results for `Cc1ccc(NC(=N)N)cc1C` are 190 µM, 39.9 µM and 12.2 µM.
On the same counts, the results for `c1ccc(Oc2ccc(NC3=NCCN3)cc2)cc1` are 167 µM, 5 µM and 5.7 µM.
For `CC(=O)c1ccc(NC2=NCCN2)cc1` the same measures were greater than 375 µM, 54.6 µM and 5.7 µM.
